Entries after “also recorded” stand apart in the source; their conditions may differ.
Assays:
LasB = LasB (Pseudomonas aeruginosa, UniProt P14756); assay: LasB fluorescence assay based on a LasB-cleavable FRET peptide substrate; format: biochemical; conditions: for less potent than 8a and 8b in the in vitro LasB assay: relative to 8a and 8b; for improvement in potency: relative to fragment hits 3 and 4
[1] = test system: P. aeruginosa strain PA14; assay: swarming assay on swarm agar plates; format: cell-based, Pseudomonas aeruginosa; conditions: for swarming inhibition: data not shown; for effect on swarming: 25 μM, 16 h at 30 °C, versus DMSO-treated control
Method in brief: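 Test compound was added to the swarm agar at 25 μM, and P. aeruginosa PA14 was grown on these plates for 16 h at 30 °C. Swarm morphology was compared visually with plates containing DMSO as the vehicle control.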

[2] = stability studies in bacterial culture medium; format: physicochemical; conditions: 48 h period
secreted LasB = secreted LasB (Pseudomonas aeruginosa, UniProt Q02RJ6); assay: bacterial P. aeruginosa elastase assays; format: cell-based
Sequence of secreted LasB (Q02RJ6 198-498): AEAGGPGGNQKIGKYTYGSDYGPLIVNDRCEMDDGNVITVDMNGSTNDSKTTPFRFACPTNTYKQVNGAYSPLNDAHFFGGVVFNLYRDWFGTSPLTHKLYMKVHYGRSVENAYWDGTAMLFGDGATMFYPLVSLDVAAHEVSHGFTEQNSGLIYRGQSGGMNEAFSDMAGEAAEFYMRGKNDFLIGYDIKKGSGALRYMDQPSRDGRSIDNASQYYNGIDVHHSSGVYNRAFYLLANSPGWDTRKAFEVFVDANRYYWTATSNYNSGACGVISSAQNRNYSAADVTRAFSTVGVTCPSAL

Sequence of LasB (P14756 198-498): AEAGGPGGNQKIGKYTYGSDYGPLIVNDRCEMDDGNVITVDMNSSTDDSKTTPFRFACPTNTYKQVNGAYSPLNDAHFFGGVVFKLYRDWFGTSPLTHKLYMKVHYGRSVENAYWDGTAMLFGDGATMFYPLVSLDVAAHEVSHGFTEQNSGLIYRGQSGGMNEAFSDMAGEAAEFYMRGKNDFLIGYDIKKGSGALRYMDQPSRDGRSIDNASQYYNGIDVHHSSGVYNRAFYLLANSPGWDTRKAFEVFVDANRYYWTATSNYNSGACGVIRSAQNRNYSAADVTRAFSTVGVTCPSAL

| SMILES | less potent than 8a and 8b in the in vitro LasB assay (LasB) | swarming inhibition [1] | stability in bacterial culture medium [2] | antagonism in bacterial P. aeruginosa elastase assays (secreted LasB inhibition) (secreted LasB) | improvement in potency (LasB) | effect on swarming [1] |
| --- | --- | --- | --- | --- | --- | --- |
| O=C(Cc1ccccc1)NO [Compound 1] | ~ 5 fold | no swarming inhibition | hydrolytic instability | no secreted LasB inhibition; also recorded: no antagonism |  |  |
| O=C(Cc1cccc(F)c1)NO [Compound 2] | ~ 5 fold | no swarming inhibition | hydrolytic instability | no secreted LasB inhibition; also recorded: no antagonism |  |  |
| Cc1c(O)c(=S)ccn1Cc1ccc(-c2ccc(F)c(F)c2)cc1 [Compound 8a] |  |  | no detectable S-oxidation or decomposition |  | ~ 30 fold | almost completely abolished swarming |
| Cc1c(O)c(=S)ccn1Cc1ccc(-c2ccccc2)cc1 [Compound 8b] |  |  | no detectable S-oxidation or decomposition |  | ~ 30 fold | almost completely abolished swarming |

From paper PMC3501683 (ACS medicinal chemistry letters, 2012)
